# Results: ChEMBL document CHEMBL3875213, “Quinolines: Microwave-assisted synthesis and their antifungal, anticancer and radical scavenger properties” (Bioorg Med Chem, 2017)
# Active and inactive are the calls of the source. The calls are words filed in the database; no cut-off is given here.
# Experiments:
# Format in all cases: functional
# Candida albicans [1] = assay: Growth inhibition of Candida albicans ATCC 10231 at 31.25 ug/ml incubated for 48 hrs under dark condition by broth microdilution assay relative to amphotericin B; settings: ATCC 10231, 48 h, read-out: GI
# Procedure, shortened: (§1)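 Yeast broth microdilution (CLSI M27-A3), RPMI-1640, inoculum 1-5 x 10^3 CFU/mL, DMSO ≤1%, 48 h at 30 °C in a moist, dark chamber. […]. Triplicate; amphotericin B as positive control.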
# Candida albicans [2] = assay: Growth inhibition of Candida albicans ATCC 10231 at 250 ug/ml incubated for 48 hrs under dark condition by broth microdilution assay relative to amphotericin B; settings: ATCC 10231, 48 h, read-out: GI; procedure, shortened: as §1
# Candida albicans [3] = assay: Growth inhibition of Candida albicans ATCC 10231 at 3.9 ug/ml incubated for 48 hrs under dark condition by broth microdilution assay relative to amphotericin B; settings: ATCC 10231, 48 h, read-out: GI; procedure, shortened: as §1
# Candida albicans [4] = assay: Growth inhibition of Candida albicans ATCC 10231 at 62.5 ug/ml incubated for 48 hrs under dark condition by broth microdilution assay relative to amphotericin B; settings: ATCC 10231, 48 h, read-out: GI; procedure, shortened: as §1
# Candida albicans [5] = assay: Antifungal activity against Candida albicans ATCC 10231 incubated for 48 hrs under dark condition by broth microdilution assay; settings: ATCC 10231, 48 h
# Procedure, shortened: (§2)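 Broth microdilution per CLSI M27-A3 in RPMI-1640. Inocula adjusted to 1-5 x 10^3 CFU/mL. Stocks in DMSO (≤1%), final 3.9-250.0 µg/mL. Incubated 48 h at 30 °C in a moist, dark chamber, read at OD 405. % inhibition computed from growth and sterility control wells, run in triplicate. MIC80/MIC50 taken from four-parameter logistic concentration-response curves; amphotericin B as positive control.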
# [6] = Antifungal activity against Cryptococcus neoformans ATCC 32264 incubated for 48 hrs under dark condition by broth microdilution assay; procedure, shortened: as §2
# Candida albicans [7] = assay: Growth inhibition of Candida albicans ATCC 10231 at 15.62 ug/ml incubated for 48 hrs under dark condition by broth microdilution assay relative to amphotericin B; settings: ATCC 10231, 48 h, read-out: GI; procedure, shortened: as §1
# Candida albicans [8] = assay: Growth inhibition of Candida albicans ATCC 10231 at 125 ug/ml incubated for 48 hrs under dark condition by broth microdilution assay relative to amphotericin B; settings: ATCC 10231, 48 h, read-out: GI; procedure, shortened: as §1
# [9] = Antioxidant activity assessed as DPPH radical scavenging activity at 160 uM incubated for 30 mins under dark condition
# Procedure, shortened: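 Compound at 160 µM incubated with 100 µM DPPH in ethanolic medium, stirred in the dark for 30 min, read at 517 nm. Resveratrol as positive control. Three independent experiments, each in triplicate.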
# Candida albicans [10] = assay: Growth inhibition of Candida albicans ATCC 10231 at 7.81 ug/ml incubated for 48 hrs under dark condition by broth microdilution assay relative to amphotericin B; settings: ATCC 10231, 48 h, read-out: GI; procedure, shortened: as §1
# [11] = Antioxidant activity assessed as fluorescent light-induced superoxide anion scavenging activity at 160 uM incubated for 10 mins by nitroblue tetrazolium dye based assay
# Procedure, shortened: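 Superoxide generated photochemically in 50 mM phosphate buffer pH 7.8 with 13 mM L-methionine, 75 µM nitroblue tetrazolium, 100 µM EDTA and 2 µM riboflavin. Compound at 160 µM. 10 min at 25 °C under fluorescent light; dark controls. Read at 575 nm. Resveratrol as positive control; three independent experiments in triplicate.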
# [12] = Antioxidant activity assessed as DPPH radical scavenging activity incubated for 30 mins under dark condition
# Procedure, shortened: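 DPPH (100 µM) in ethanolic medium, stirred 30 min in the dark, absorbance at 517 nm. Compound varied from 0 to 160 µg/mL to find the concentration scavenging 50% of radicals. Three independent experiments, each in triplicate.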
# [13] = Antioxidant activity assessed as fluorescent light-induced superoxide anion scavenging activity incubated for 10 mins by nitroblue tetrazolium dye based assay
# Procedure, shortened: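 Riboflavin/light superoxide system: 50 mM phosphate pH 7.8, 13 mM L-methionine, 75 µM NBT, 100 µM EDTA, 2 µM riboflavin, compound 0-200 µg/mL. Fluorescent light for 10 min at 25 °C, dark controls, scavenging measured at 575 nm. Resveratrol as reference.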
Compound,inhibition of growth at 31.25 µg/mL (Candida albicans [1]) [%],inhibition of growth at 250 µg/mL (Candida albicans [2]) [%],inhibition of growth at 3.9 µg/mL (Candida albicans [3]) [%],inhibition of growth at 62.5 µg/mL (Candida albicans [4]) [%],MIC50 (Candida albicans [5]) [µg/mL],MIC80 (Candida albicans [5]) [µg/mL],MIC50 [6] [µg/mL],MIC80 [6] [µg/mL],inhibition of growth at 15.62 µg/mL (Candida albicans [7]) [%],inhibition of growth at 125 µg/mL (Candida albicans [8]) [%],Activity [9],inhibition of growth at 7.81 µg/mL (Candida albicans [10]) [%],Activity [11],SC50 [12] [µM],SC50 [13] [µM]
Oc1ccc2c(-c3ccccc3)cc(-c3ccccc3)nc2c1,12.8,53.9,0,21.2,> 250,> 250,15.6,> 250,80.4,29.9,70 to 85%,0,,,
Oc1ccc(/C=C/c2cc(O)cc(O)c2)cc1,,,,,,,,,,,Active,,Active,8.2,255
O=[N+]([O-])c1ccc(-c2cc(-c3ccccc3)c3cc(Br)ccc3n2)cc1,4.01,18.2,0,4.28,> 250,> 250,> 250,> 250,2.64,5.11,40%,1.55,Active,,
C[C@@H]1[C@H](O)[C@@H](C)/C=C/C=C/C=C/C=C/C=C/C=C/C=C/[C@H](O[C@@H]2O[C@H](C)[C@@H](O)[C@H](N)[C@@H]2O)C[C@@H]2O[C@](O)(C[C@@H](O)C[C@@H](O)[C@H](O)CC[C@@H](O)C[C@@H](O)CC(=O)O[C@H]1C)C[C@H](O)[C@H]2C(=O)O [AMPHOTERICIN B],,,,,0.06,0.12,0.12,0.25,,,,,,,
COc1cc2nc(-c3ccccc3)cc(-c3ccccc3)c2c(OC)c1OC,8.13,100,0,20.7,125,125,7.8,15.6,6.76,86.7,70 to 85%,6.81,Active,18.9,> 250
O=[N+]([O-])c1ccc2nc(-c3ccccc3)cc(-c3ccccc3)c2c1,1.57,36.1,0,5.93,> 250,> 250,125,250,0,15.4,45 to 55%,0,Active,104,> 250
FC(F)(F)c1cc2nc(-c3ccccc3)cc(-c3ccccc3)c2cc1Cl,9.41,54.1,0,15.7,250,> 250,250,> 250,5.36,25.7,,3.5,,,
COc1ccc(-c2cc(-c3ccccc3)c3cc(Br)ccc3n2)cc1,4.5,10.6,0,4.57,> 250,> 250,> 250,> 250,4.06,8.32,,0,Active,,
